Experimental data published in ChEMBL document CHEMBL3102810, “Alkylamino derivatives of pyrazinamide: synthesis and antimycobacterial evaluation” (Bioorg Med Chem Lett, 2014).
≈ marks a conversion by molar mass, not a printed value. Calls of active or inactive are those of the source. No cut-off for these calls is given here.

Legend:
[1] = test system: Trichophyton mentagrophytes; assay: Antifungal activity against Trichophyton mentagrophytes 445 after 72 to 120 hrs by microdilution broth method; assay type: functional, organism-based
Lichtheimia corymbifera = assay: Antifungal activity against Absidia corymbifera 272 after 72 to 120 hrs by microdilution broth method; assay type: functional, organism-based
Aspergillus fumigatus = assay: Antifungal activity against Aspergillus fumigatus 231 after 72 to 120 hrs by microdilution broth method; assay type: functional, organism-based
Nakaseomyces glabratus = assay: Antifungal activity against Candida glabrata 20/I after 72 to 120 hrs by microdilution broth method; assay type: functional, organism-based
Trichosporon asahii = assay: Antifungal activity against Trichosporon asahii 1188 after 72 to 120 hrs by microdilution broth method; assay type: functional, organism-based
Pichia kudriavzevii = assay: Antifungal activity against Candida krusei E28 after 72 to 120 hrs by microdilution broth method; assay type: functional, organism-based
Candida tropicalis = assay: Antifungal activity against Candida tropicalis 156 after 72 to 120 hrs by microdilution broth method; assay type: functional, organism-based
Candida albicans = assay: Antifungal activity against Candida albicans ATCC 44859 after 72 to 120 hrs by microdilution broth method; assay type: functional, organism-based
[2] = test system: Trichophyton mentagrophytes; assay: Antifungal activity against Trichophyton mentagrophytes after 72 to 120 hrs by microdilution broth method; assay type: functional, organism-based
[3] = test system: Staphylococcus epidermidis; assay: Antibacterial activity against Staphylococcus epidermidis H 6966/08 after 48 hrs by microdilution broth method; assay type: functional
In short: (§1)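 Antibacterial screen with compound concentrations up to a highest level of 500 µM. Results expressed as MIC in µM.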

Klebsiella pneumoniae [4] = assay: Antibacterial activity against ESBL positive Klebsiella pneumoniae J 14368/08 after 24 to 48 hrs by microdilution broth method; assay type: functional, organism-based; in short: as §1
Klebsiella pneumoniae [5] = assay: Antibacterial activity against Klebsiella pneumoniae D 11750/08 after 24 to 48 hrs by microdilution broth method; assay type: functional, organism-based; in short: as §1
Enterococcus sp. = assay: Antibacterial activity against Enterococcus sp. J 14365/08 after 24 to 48 hrs by microdilution broth method; assay type: functional, organism-based; in short: as §1
[6] = test system: Staphylococcus epidermidis; assay: Antibacterial activity against methicillin-resistant Staphylococcus epidermidis H 5996/08 after 24 to 48 hrs by microdilution broth method; assay type: functional, organism-based
Pseudomonas aeruginosa = assay: Antibacterial activity against Pseudomonas aeruginosa CCM 1961 after 24 to 48 hrs by microdilution broth method; assay type: functional, organism-based; in short: as §1
Escherichia coli = assay: Antibacterial activity against Escherichia coli CCM 4517 after 24 to 48 hrs by microdilution broth method; assay type: functional, organism-based; in short: as §1
Staphylococcus aureus = assay: Antibacterial activity against Staphylococcus aureus CCM 4516/08 after 24 to 48 hrs by microdilution broth method; assay type: functional, organism-based; in short: as §1
[7] = test system: Staphylococcus epidermidis; assay: Antibacterial activity against Staphylococcus epidermidis H 6966/08 up to 500 uM after 24 to 48 hrs by microdilution broth method; assay type: functional, organism-based; in short: as §1
Mycobacterium avium [8] = assay: Antimycobacterial activity against pyrazinamide-resistant Mycobacterium avium CNCTC My 152/73 after 5 days by microplate alamar blue assay; assay type: functional; details: CNCTC My 152/73, 120 h
In short: (§2)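 Microplate alamar blue assay run at pH 5.6, using conditions optimized for pyrazinamide. Strains came from the Czech National Collection of Type Cultures. MIC was read in µg/mL and converted to µM using molecular weight.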

[9] = Lipophilicity, log K of the compound by HPLC analysis; assay type: physicochemical
Mycobacterium avium [10] = assay: Antimycobacterial activity against pyrazinamide-resistant Mycobacterium avium CNCTC My 80/72 after 5 days by microplate alamar blue assay; assay type: functional; details: CNCTC My 80/72, 120 h; in short: as §2
Mycobacterium kansasii = assay: Antimycobacterial activity against pyrazinamide-resistant Mycobacterium kansasii CNCTC My 235/80 after 5 days by microplate alamar blue assay; assay type: functional; details: CNCTC My 235/80, 120 h; in short: as §2
[11] = test system: Mycobacterium tuberculosis; assay: Antimycobacterial activity against Mycobacterium tuberculosis H37Rv CNCTC My 331/88 after 5 days by microplate alamar blue assay; assay type: functional; details: H37Rv CNCTC My 331/88, 120 h; in short: as §2

Row | Structure (SMILES) | Activity [1] | Activity (Lichtheimia corymbifera) | Activity (Aspergillus fumigatus) | Activity (Nakaseomyces glabratus) | Activity (Trichosporon asahii) | Activity (Pichia kudriavzevii) | Activity (Candida tropicalis) | Activity (Candida albicans) | Activity [2] | Activity [3] | Activity (Klebsiella pneumoniae [4]) | Activity (Klebsiella pneumoniae [5]) | Activity (Enterococcus sp.) | Activity [6] | Activity (Pseudomonas aeruginosa) | Activity (Escherichia coli) | Activity (Staphylococcus aureus) | Activity [7] | MIC (Mycobacterium avium [8]) [µg/mL] | log K [9] | other results
1 | CNc1cncc(C(N)=O)n1 | inactive | inactive | inactive | inactive | inactive | inactive | inactive | inactive | inactive | inactive | inactive | inactive | inactive | inactive | inactive | inactive | inactive | inactive | – | – | –
2 | CCCNc1cnc(C(N)=O)cn1 | inactive | inactive | inactive | inactive | inactive | inactive | inactive | inactive | inactive | inactive | inactive | inactive | inactive | inactive | inactive | inactive | inactive | inactive | > 100 | -0.3878 | MIC (Mycobacterium avium [10]): > 100 µg/mL; MIC (Mycobacterium kansasii): > 100 µg/mL; MIC [11]: > 100 µg/mL
3 | NC(=O)c1cncc(NCCc2ccccc2)n1 | inactive | inactive | inactive | inactive | inactive | inactive | inactive | inactive | inactive | inactive | inactive | inactive | inactive | inactive | inactive | inactive | inactive | inactive | > 100 | -0.0986 | MIC (Mycobacterium avium [10]): > 100 µg/mL; MIC (Mycobacterium kansasii): > 100 µg/mL; MIC [11]: > 100 µg/mL
4 | CCCCNc1cncc(C(N)=O)n1 | inactive | inactive | inactive | inactive | inactive | inactive | inactive | inactive | inactive | inactive | inactive | inactive | inactive | inactive | inactive | inactive | inactive | inactive | > 100 | -0.2162 | MIC (Mycobacterium avium [10]): > 100 µg/mL; MIC (Mycobacterium kansasii): > 100 µg/mL; MIC [11]: 100 µg/mL
5 | CCCNc1cncc(C(N)=O)n1 | inactive | inactive | inactive | inactive | inactive | inactive | inactive | inactive | inactive | inactive | inactive | inactive | inactive | inactive | inactive | inactive | inactive | inactive | > 100 | -0.4386 | MIC (Mycobacterium avium [10]): > 100 µg/mL; MIC (Mycobacterium kansasii): > 100 µg/mL; MIC [11]: > 100 µg/mL
6 | NC(=O)c1cncc(N)n1 | inactive | inactive | inactive | inactive | inactive | inactive | inactive | inactive | inactive | inactive | inactive | inactive | inactive | inactive | inactive | inactive | inactive | inactive | > 100 | -0.7814 | MIC (Mycobacterium avium [10]): > 100 µg/mL; MIC (Mycobacterium kansasii): > 100 µg/mL; MIC [11]: > 100 µg/mL
7 | NC(=O)c1cnc(N)cn1 | inactive | inactive | inactive | inactive | inactive | inactive | inactive | inactive | inactive | inactive | inactive | inactive | inactive | inactive | inactive | inactive | inactive | inactive | > 100 | -0.7852 | MIC (Mycobacterium avium [10]): > 100 µg/mL; MIC (Mycobacterium kansasii): > 100 µg/mL; MIC [11]: > 100 µg/mL
8 | CCCCCNc1cncc(C(N)=O)n1 | inactive | inactive | inactive | inactive | inactive | inactive | inactive | inactive | inactive | inactive | inactive | inactive | inactive | inactive | inactive | inactive | inactive | inactive | > 100 | -0.0095 | MIC (Mycobacterium avium [10]): > 100 µg/mL; MIC (Mycobacterium kansasii): > 100 µg/mL; MIC [11]: 100 µg/mL
9 | CCCCCNc1cnc(C(N)=O)cn1 | inactive | inactive | inactive | inactive | inactive | inactive | inactive | inactive | inactive | inactive | inactive | inactive | inactive | inactive | inactive | inactive | inactive | inactive | > 100 | 0.0181 | MIC (Mycobacterium avium [10]): > 100 µg/mL; MIC (Mycobacterium kansasii): > 100 µg/mL; MIC [11]: > 100 µg/mL
10 | NC(=O)c1cncc(NCCCc2ccccc2)n1 | inactive | inactive | inactive | inactive | inactive | inactive | inactive | inactive | inactive | inactive | inactive | inactive | inactive | inactive | inactive | inactive | inactive | inactive | > 100 | 0.0741 | MIC (Mycobacterium avium [10]): > 100 µg/mL; MIC (Mycobacterium kansasii): > 100 µg/mL; MIC [11]: > 100 µg/mL
11 | CCCCCCNc1cnc(C(N)=O)cn1 | inactive | inactive | inactive | inactive | inactive | inactive | inactive | inactive | inactive | inactive | inactive | inactive | inactive | inactive | inactive | inactive | inactive | inactive | > 100 | 0.2389 | MIC (Mycobacterium avium [10]): > 100 µg/mL; MIC (Mycobacterium kansasii): 100 µg/mL; MIC [11]: 225 µM
12 | NNC(=O)c1ccncc1 [ISONIAZID] | – | – | – | – | – | – | – | – | – | – | – | – | – | – | – | – | – | – | 6.25 (≈ 45.6 µM) | -0.7432 | MIC (Mycobacterium avium [10]): 12.5 µg/mL (≈ 91.1 µM); MIC (Mycobacterium kansasii): 11 µM; MIC [11]: 3 µM
